Key:
CDK3/cyclin E = CDK3/cyclin E (Homo sapiens, UniProt O96020+P24864+Q00526); assay: Inhibition of CDK3/Cyclin E (unknown origin); type: protein-complex assay
Mus musculus [1] = assay: In vivo inhibition of mTOR1-mediated phosphorylation of p70S6K at […] in human MCF7 cells xenografted into athymic nude mouse at 100 mg/kg, po after 8 hrs by Western blotting analysis relative to control; type: functional; conditions: MCF7, 8 h
Mus musculus [2] = assay: In vivo inhibition of mTORC1-mediated phosphorylation of p70S6K at […] in human MCF7 cells xenografted into athymic nude mouse at 100 mg/kg, po after 4 hrs by Western blotting analysis relative to control; type: functional; conditions: MCF7, 4 h
Outline: (§1)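 MCF-7 cells (DMEM, 10% FBS) were implanted subcutaneously at 5 × 10^6 cells in 50% cold HBSS/50% growth-factor-reduced matrigel into the hindflank of 5−8 week old female nude mice. At tumor size 40−150 mg, mice received a single oral dose of 100 mg/kg. Tumor lysates were pooled per group. Phospho-AKT (S473, T308), p70S6K (T389), S6 (S240/244) and 4E-BP1 (T37/46) were measured by Western blot normalized to α-tubulin.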

Mus musculus [3] = assay: In vivo inhibition of mTORC2-mediated phosphorylation of AKT at […] in human MCF7 cells xenografted into athymic nude mouse at 100 mg/kg, po after 24 hrs by Western blotting analysis relative to control; type: functional; conditions: MCF7, 24 h; outline: as §1
Mus musculus [4] = assay: In vivo inhibition of mTORC2-mediated phosphorylation of AKT at serine 473 in human PC3 cells xenografted into athymic nude mouse at 100 mg/kg, po after 16 hrs by Western blotting analysis relative to control; type: functional; conditions: PC-3, 16 h
Outline: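 PC-3 cells grown in DMEM with 20% FBS were implanted subcutaneously at 3 × 10^6 cells in ice-cold HBSS into the hindflank of 5−8 week old male nude mice. At tumor size 200−500 mg, mice received a single oral dose of 100 mg/kg. Plasma and tumors were collected at 1, 4, 8, 16, 24 and 32 h. Tumor lysates from each group (n = 5) were pooled. Phospho-proteins were quantified by Western blot and normalized to α-tubulin.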

[5] = Tmax in athymic nude mouse at 10 mg/kg, po; type: ADME, organism-based; set-up: dose 10 mg/kg, route oral; conditions: in vivo
[6] = Plasma protein binding in rat at 5 uM; type: ADME, cell-free; conditions: read-out: PPB (converted)
[7] = Cmax in athymic nude mouse at 10 mg/kg, iv; type: ADME, organism-based; set-up: dose 10 mg/kg, route intravenous; conditions: in vivo
Outline: (§2)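 Single-dose PK: female athymic nude mice (10 mg/kg), female CD rats and male beagle dogs (3 mg/kg), male cynomolgus monkeys (3 mg/kg), given iv and by oral gavage. Solution in EPW (5% ethanol/45% PEG400/water), with 1:2 HCl (m/m) for mouse, rat and dog and 1:1.5 HCl (m/m) for monkey. Plasma levels followed over 24 h.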

Mus musculus [8] = assay: In vivo inhibition of mTORC2-mediated phosphorylation of AKT at serine 473 in human MCF7 cells xenografted into athymic nude mouse at 100 mg/kg, po after 32 hrs by Western blotting analysis relative to control; type: functional; conditions: MCF7, 32 h; outline: as §1
[9] = Plasma concentration in athymic mouse plasma xenografted with human MCF7 cells at 100 mg/kg, po after 8 hrs; type: ADME, organism-based; set-up: dose 100 mg/kg, route oral
[10] = Drug uptake in tumor of athymic mouse xenografted with human PC3 cells at 100 mg/kg, po after 1 hr; type: ADME, organism-based, Neoplasm, PC-3; set-up: dose 100 mg/kg, route oral; conditions: read-out: Drug uptake
Outline: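 PC-3 cells (3 × 10⁶, passages 10–14, in ice-cold HBSS) were implanted sc in 5–8 week old male nude mice. Tumors of 200–500 mg received a single oral 100 mg/kg dose. Plasma and tumor were collected at 1, 4, 8, 16, 24 and 32 h and homogenized in buffer. Lysates were pooled per group (n = 5), and phospho-proteins were measured by Western blot normalized to α-tubulin.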

Plasma = assay: Plasma concentration in athymic mouse plasma xenografted with human PC3 cells at 100 mg/kg, po after 32 hrs; type: ADME, organism-based, PC-3; set-up: dose 100 mg/kg, route oral; conditions: in vivo, BLD = below limit of detection
Mus musculus [11] = assay: In vivo inhibition of mTORC2-mediated phosphorylation of AKT at serine 473 in human MCF7 cells xenografted into athymic nude mouse at 100 mg/kg, po after 16 hrs by Western blotting analysis relative to control; type: functional; conditions: MCF7, 16 h; outline: as §1
[12] = molecular target: Ribosomal protein S6 kinase beta-1 (Homo sapiens, UniProt P23443); assay: Inhibition of p70S6K (unknown origin)
[13] = molecular target: Cell division cycle 7-related protein kinase (Homo sapiens, UniProt O00311); assay: Inhibition of CDC7 (unknown origin)
[14] = molecular target: Proto-oncogene tyrosine-protein kinase Src (Homo sapiens, UniProt P12931); assay: Inhibition of SRC (unknown origin)
Mus musculus [15] = assay: In vivo inhibition of mTORC2-mediated phosphorylation of AKT at […] in human PC3 cells xenografted into athymic nude mouse at 100 mg/kg, po after 24 hrs by Western blotting analysis relative to control; type: functional; conditions: PC-3, 24 h
Outline: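 Human PC-3 cells were implanted subcutaneously into the hindflank of male nude mice aged 5−8 weeks, at 3 × 10^6 cells (passages 10−14, >95% viability) in ice-cold HBSS. At a tumor size of 200−500 mg, mice got one oral 100 mg/kg dose. Tumors were taken at 1, 4, 8, 16, 24 and 32 h. Lysates (n = 5 per group) were pooled, and phospho-AKT (T308) was read by Western blot, normalized to α-tubulin.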

[16] = Plasma concentration in athymic mouse plasma xenografted with human PC3 cells at 100 mg/kg, po after 1 hr; type: ADME, organism-based, PC-3; set-up: dose 100 mg/kg, route oral
[17] = AUC (0 to infinity) in CD rat at 3 mg/kg, po; type: ADME, organism-based; set-up: time infinity, dose 3 mg/kg, route oral; conditions: plasma; outline: as §2
Mus musculus [18] = assay: In vivo inhibition of mTORC2-mediated phosphorylation of AKT at […] in human MCF7 cells xenografted into athymic nude mouse at 100 mg/kg, po after 4 hrs by Western blotting analysis relative to control; type: functional; conditions: MCF7, 4 h
Outline: (§3)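 Human MCF-7 cells were implanted subcutaneously into the hindflank of female nude mice aged 5−8 weeks, at 5 × 10^6 cells in 50% cold HBSS/50% growth-factor-reduced matrigel. At a tumor size of 40−150 mg, mice got one oral dose. Tumor lysates were pooled per group. Phospho-AKT (T308) was read by Western blot and normalized to α-tubulin.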

[19] = Tmax in cynomolgus monkey at 3 mg/kg, po; type: ADME, organism-based, Macaca fascicularis; set-up: dose 3 mg/kg, route oral; conditions: in vivo
[20] = AUC (0 to infinity) in Beagle dog at 3 mg/kg, po; type: ADME, organism-based, Canis lupus familiaris; set-up: time infinity, dose 3 mg/kg, route oral; conditions: plasma; outline: as §2
[21] = Drug uptake in tumor of athymic mouse xenografted with human MCF7 cells at 100 mg/kg, po after 8 hrs; type: ADME, organism-based, Neoplasm; set-up: dose 100 mg/kg, route oral; conditions: read-out: Drug uptake
Mus musculus [22] = assay: In vivo inhibition of mTORC2-mediated phosphorylation of AKT at […] in human MCF7 cells xenografted into athymic nude mouse at 100 mg/kg, po after 8 hrs by Western blotting analysis relative to control; type: functional; conditions: MCF7, 8 h; outline: as §3
Mus musculus [23] = assay: Toxicity in athymic nude mouse assessed as body weight gain at 50 mg/kg, po relative to control; type: organism-based; set-up: dose 50 mg/kg, route oral; conditions: in vivo
[24] = molecular target: Serine/threonine-protein kinase pim-1 (Homo sapiens, UniProt P11309); assay: Inhibition of PIM1 (unknown origin)
[25] = molecular target: Phosphatidylinositol 4,5-bisphosphate 3-kinase catalytic subunit delta isoform (Homo sapiens, UniProt O00329); assay: Inhibition of PI3Kdelta (unknown origin)
Phosphatidylinositol 4,5-bisphosphate 3-kinase catalytic subunit delta isoform, sequence (O00329 whole entry, canonical isoform): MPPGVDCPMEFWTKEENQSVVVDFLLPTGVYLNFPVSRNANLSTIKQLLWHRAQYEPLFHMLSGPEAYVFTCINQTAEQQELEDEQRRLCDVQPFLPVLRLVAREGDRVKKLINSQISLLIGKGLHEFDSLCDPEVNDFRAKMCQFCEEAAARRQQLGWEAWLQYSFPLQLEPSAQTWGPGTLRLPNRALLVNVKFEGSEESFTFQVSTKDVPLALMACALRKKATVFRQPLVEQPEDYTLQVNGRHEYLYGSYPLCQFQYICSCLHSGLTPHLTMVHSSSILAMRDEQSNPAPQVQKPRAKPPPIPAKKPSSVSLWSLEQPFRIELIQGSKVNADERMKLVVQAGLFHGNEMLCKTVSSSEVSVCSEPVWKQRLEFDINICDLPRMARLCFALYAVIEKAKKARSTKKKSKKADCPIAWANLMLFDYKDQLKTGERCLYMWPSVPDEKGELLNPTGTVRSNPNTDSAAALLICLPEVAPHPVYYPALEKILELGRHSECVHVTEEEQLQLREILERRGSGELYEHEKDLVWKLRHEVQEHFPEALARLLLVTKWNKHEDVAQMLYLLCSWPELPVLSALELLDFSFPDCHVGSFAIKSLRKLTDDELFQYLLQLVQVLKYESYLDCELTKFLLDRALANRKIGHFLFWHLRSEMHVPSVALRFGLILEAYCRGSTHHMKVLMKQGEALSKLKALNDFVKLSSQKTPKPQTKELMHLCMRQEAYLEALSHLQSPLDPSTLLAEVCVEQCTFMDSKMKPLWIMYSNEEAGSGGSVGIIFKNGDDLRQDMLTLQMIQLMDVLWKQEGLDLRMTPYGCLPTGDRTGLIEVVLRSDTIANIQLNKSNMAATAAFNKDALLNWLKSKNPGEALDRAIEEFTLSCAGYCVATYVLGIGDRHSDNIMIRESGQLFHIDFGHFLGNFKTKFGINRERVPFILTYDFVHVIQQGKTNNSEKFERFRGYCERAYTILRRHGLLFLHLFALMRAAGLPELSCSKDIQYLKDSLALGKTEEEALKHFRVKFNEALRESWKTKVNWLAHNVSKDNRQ

Ribosomal protein S6 kinase beta-1, sequence (P23443 whole entry): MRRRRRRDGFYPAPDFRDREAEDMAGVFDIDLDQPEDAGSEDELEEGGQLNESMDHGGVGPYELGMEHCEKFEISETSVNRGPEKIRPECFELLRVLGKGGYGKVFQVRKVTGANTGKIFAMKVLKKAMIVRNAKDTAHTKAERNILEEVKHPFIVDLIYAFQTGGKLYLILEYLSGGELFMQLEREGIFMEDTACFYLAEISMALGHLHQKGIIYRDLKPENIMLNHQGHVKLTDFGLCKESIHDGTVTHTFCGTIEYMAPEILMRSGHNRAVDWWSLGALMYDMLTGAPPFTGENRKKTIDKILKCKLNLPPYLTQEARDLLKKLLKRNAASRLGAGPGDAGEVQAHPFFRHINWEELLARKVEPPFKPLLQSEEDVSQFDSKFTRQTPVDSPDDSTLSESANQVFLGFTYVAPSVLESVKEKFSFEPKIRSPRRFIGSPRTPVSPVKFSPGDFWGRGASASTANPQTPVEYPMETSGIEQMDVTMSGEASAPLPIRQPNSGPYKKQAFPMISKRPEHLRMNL
Cell division cycle 7-related protein kinase, sequence (O00311 whole entry): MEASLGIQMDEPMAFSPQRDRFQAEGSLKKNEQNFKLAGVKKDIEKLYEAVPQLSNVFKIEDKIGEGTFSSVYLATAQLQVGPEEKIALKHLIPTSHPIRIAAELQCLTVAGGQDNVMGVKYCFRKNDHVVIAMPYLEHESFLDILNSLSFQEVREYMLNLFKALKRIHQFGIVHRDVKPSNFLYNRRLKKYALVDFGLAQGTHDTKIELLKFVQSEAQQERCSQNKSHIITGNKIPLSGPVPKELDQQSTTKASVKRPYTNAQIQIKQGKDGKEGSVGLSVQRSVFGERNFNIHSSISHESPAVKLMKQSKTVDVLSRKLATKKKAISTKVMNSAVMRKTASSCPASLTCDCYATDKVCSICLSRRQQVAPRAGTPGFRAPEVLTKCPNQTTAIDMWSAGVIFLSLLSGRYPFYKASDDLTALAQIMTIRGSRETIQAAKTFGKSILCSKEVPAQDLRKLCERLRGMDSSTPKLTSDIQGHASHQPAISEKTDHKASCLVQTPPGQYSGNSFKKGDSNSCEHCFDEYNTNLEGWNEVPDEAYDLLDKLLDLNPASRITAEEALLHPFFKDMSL
CDK3/cyclin E, sequence (P24864 whole entry): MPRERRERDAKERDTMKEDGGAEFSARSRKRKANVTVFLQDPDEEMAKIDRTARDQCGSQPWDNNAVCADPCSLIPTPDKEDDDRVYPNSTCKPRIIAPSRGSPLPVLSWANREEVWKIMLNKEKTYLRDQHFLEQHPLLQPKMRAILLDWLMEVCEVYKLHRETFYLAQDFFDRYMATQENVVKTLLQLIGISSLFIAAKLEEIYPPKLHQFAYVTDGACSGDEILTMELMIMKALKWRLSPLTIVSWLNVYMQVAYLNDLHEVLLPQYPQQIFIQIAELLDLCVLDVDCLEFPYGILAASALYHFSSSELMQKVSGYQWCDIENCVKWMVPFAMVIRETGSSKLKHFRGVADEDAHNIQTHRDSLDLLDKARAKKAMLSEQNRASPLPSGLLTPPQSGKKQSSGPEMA
CDK3/cyclin E, sequence (O96020 whole entry): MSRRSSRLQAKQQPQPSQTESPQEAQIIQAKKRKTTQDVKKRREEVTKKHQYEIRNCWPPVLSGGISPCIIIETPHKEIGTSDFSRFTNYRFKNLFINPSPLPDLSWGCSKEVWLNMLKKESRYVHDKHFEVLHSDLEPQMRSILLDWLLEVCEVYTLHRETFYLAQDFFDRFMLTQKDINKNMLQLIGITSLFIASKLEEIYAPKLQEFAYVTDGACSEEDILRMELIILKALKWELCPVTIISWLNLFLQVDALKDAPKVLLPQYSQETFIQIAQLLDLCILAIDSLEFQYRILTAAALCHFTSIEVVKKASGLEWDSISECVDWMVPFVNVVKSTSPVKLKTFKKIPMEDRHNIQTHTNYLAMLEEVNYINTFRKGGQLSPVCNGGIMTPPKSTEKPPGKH
CDK3/cyclin E, sequence (Q00526 whole entry): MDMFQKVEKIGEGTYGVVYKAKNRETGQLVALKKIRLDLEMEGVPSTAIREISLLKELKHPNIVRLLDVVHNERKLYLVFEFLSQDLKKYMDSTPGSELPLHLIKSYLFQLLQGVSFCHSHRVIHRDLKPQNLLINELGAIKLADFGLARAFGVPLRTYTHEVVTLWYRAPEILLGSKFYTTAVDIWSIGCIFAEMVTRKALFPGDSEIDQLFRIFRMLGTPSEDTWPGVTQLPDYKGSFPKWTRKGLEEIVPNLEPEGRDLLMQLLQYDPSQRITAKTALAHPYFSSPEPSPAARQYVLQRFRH
Serine/threonine-protein kinase pim-1, sequence (P11309 whole entry, canonical isoform): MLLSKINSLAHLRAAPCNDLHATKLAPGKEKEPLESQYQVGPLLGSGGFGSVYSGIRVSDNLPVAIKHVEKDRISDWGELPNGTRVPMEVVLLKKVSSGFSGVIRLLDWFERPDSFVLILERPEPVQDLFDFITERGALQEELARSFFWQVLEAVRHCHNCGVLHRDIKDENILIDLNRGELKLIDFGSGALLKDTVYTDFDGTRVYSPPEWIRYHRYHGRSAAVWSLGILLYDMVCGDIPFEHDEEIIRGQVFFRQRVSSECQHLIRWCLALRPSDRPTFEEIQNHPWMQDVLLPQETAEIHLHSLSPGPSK
Proto-oncogene tyrosine-protein kinase Src, sequence (P12931 2-536 limits assumed): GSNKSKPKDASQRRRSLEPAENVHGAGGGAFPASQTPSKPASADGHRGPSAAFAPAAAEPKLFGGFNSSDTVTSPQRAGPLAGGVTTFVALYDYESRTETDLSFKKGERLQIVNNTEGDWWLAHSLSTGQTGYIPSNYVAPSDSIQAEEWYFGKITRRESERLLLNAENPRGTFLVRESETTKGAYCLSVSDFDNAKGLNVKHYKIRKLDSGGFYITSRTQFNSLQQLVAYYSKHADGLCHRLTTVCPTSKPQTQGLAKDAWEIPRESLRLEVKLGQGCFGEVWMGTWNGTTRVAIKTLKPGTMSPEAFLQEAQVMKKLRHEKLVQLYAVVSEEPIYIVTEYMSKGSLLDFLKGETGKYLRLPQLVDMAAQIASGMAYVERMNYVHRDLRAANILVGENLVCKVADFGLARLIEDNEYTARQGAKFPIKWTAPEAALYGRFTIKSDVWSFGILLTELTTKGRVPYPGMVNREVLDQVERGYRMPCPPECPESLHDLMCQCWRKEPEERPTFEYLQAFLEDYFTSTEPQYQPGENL

SMILES: Cc1c(C(=O)N2CCOc3ccc(-c4ccc(N)nc4)cc3C2)ccc(S(C)(=O)=O)c1F
- IC50 (CDK3/cyclin E): > 10 µM
- inhibition in vivo at 100 mg/kg (Mus musculus [1]): 81%
- inhibition in vivo at 100 mg/kg (Mus musculus [2]): 85%
- inhibition in vivo at 100 mg/kg (Mus musculus [3]): -39%
- inhibition in vivo at 100 mg/kg (Mus musculus [4]): 55%
- Tmax [5]: 0.5 h
- fraction unbound at 5 µM [6]: 0.15
- Cmax [7]: 9.14 µM
- inhibition in vivo at 100 mg/kg (Mus musculus [8]): 11%
- concentration at 8 h [9]: 16.5 µM
- concentration at 1 h [10]: 28.8 µM
- Cp (Plasma): BLD
- inhibition in vivo at 100 mg/kg (Mus musculus [11]): 69%
- IC50 [12]: > 3.5 µM
- IC50 [13]: > 3.5 µM
- IC50 [14]: > 3.5 µM
- inhibition in vivo at 100 mg/kg (Mus musculus [15]): 11%
- concentration at 1 h [16]: 32.6 µM
- AUC(0-inf) [17]: 0.952 µM·h
- inhibition in vivo at 100 mg/kg (Mus musculus [18]): 13%
- Tmax [19]: 2 h
- AUC(0-inf) [20]: 7.66 µM·h
- concentration at 8 h [21]: 16.6 µM
- inhibition in vivo at 100 mg/kg (Mus musculus [22]): -2%
- Activity (Mus musculus [23]): 2.2%
- IC50 [24]: > 3.5 µM
- IC50 [25]: > 5 µM

Source: ChEMBL document CHEMBL2331117 (J Med Chem, 2013)
